{"source": "ChEMBL document CHEMBL1921714", "about": "“Discovery of aminobenzyloxyarylamides as κ opioid receptor selective antagonists: application to preclinical development of a κ opioid receptor antagonist receptor occupancy tracer” (J Med Chem, 2011)", "key": {"[1]": {"biological_target": "T1, Kappa-type opioid receptor (Homo sapiens, UniProt P41145)", "T1 sequence (P41145 whole entry)": "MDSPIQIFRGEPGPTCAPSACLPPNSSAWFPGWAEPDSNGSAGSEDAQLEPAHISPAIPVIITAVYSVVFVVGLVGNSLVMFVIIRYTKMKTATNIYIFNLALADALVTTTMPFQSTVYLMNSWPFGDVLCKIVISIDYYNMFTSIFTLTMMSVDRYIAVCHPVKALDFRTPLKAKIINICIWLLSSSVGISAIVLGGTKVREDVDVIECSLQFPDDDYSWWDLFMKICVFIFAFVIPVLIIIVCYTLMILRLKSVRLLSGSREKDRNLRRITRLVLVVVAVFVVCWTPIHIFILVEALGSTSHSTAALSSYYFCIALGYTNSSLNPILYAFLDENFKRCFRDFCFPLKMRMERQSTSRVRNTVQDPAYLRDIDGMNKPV", "assay": "Agonist activity at human opioid kappa receptor expressed in CHO cells assessed as stimulation of [35S]-GTPgammaS binding at 10 uM", "type": "functional, cell-based", "in_short": "(§1)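 Agonist mode: membranes from CHO (κ, μ) or HEK293 (δ) cells expressing cloned human receptors, no agonist added, tested at up to 10 μM. [35S]GTP-γ-S (0.5 nM final) binding in HEPES pH 7.4, MgCl2, NaCl, EDTA, DTT, 200 μM GDP. Read by WGA SPA beads after 2 h (δ) or 4 h (κ, μ) at room temperature, then 4 °C overnight.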"}, "Nucleic Acid": {"test_system": "Nucleic Acid", "assay": "Ratio of drug uptake in striatum to cerebellum in rat at 3 ug/kg, iv measured after 40 mins by LC/MS/MS analysis", "type": "ADME, organism-based", "settings": "in vivo, 0.003 mg/kg", "in_short": "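Groups of four rats were given iv tracer and killed 20 or 40 min after dosing. Striatum (total binding) and cerebellum (nonspecific, null region) were extracted in acetonitrile/0.1% formic acid and quantified by LC/MS/MS. Binding potential was calculated as (striatum/cerebellum concentration) − 1.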"}, "Striatum [2]": {"test_system": "Striatum", "assay": "Drug uptake in rat striatum at 3 ug/kg, iv pretreated 1 hr with 3-Fluoro-4-[4-[[ (2S)-2-(3-fluorophenyl)pyrrolidin-1-yl]methyl]- phenoxy]benzamide measured after 40 mins by LC/MS-MS analysis", "type": "ADME, organism-based", "settings": "in vivo, 0.003 mg/kg", "in_short": "(§2)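 Rats were pretreated 1 h with the κ antagonist at a range of doses, then given tracer at 3 ug/kg iv. Brains were taken 40 min after tracer. Striatum and cerebellum were extracted in acetonitrile/0.1% formic acid and tracer levels quantified by LC/MS/MS.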"}, "Mu-type opioid receptor [3]": {"biological_target": "T2, Mu-type opioid receptor (Homo sapiens, UniProt P35372)", "T2 sequence (P35372 whole entry)": "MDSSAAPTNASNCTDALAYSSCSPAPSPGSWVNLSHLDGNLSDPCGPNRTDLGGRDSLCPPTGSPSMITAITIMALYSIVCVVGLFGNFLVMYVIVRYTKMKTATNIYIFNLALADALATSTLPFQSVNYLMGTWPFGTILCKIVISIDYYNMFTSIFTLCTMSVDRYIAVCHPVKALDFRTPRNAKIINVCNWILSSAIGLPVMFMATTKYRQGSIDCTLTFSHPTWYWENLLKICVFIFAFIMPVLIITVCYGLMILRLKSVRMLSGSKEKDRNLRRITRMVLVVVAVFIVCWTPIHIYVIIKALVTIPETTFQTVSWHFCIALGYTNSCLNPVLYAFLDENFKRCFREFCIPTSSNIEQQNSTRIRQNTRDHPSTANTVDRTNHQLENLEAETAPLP", "assay": "Agonist activity at human opioid mu receptor expressed in CHO cells assessed as stimulation of [35S]-GTPgammaS binding at 10 uM", "type": "functional, cell-based", "in_short": "as §1"}, "Mu-type opioid receptor [4]": {"biological_target": "T2, Mu-type opioid receptor", "assay": "Antagonist activity at human opioid mu receptor expressed in CHO cells assessed as inhibition of DAMGO-induced [35S]GTP-gamma-S binding after 4 hrs by scintillation counting", "type": "functional, cell-based"}, "[5]": {"biological_target": "T3, Delta-type opioid receptor (Homo sapiens, UniProt P41143)", "T3 sequence (P41143 whole entry)": "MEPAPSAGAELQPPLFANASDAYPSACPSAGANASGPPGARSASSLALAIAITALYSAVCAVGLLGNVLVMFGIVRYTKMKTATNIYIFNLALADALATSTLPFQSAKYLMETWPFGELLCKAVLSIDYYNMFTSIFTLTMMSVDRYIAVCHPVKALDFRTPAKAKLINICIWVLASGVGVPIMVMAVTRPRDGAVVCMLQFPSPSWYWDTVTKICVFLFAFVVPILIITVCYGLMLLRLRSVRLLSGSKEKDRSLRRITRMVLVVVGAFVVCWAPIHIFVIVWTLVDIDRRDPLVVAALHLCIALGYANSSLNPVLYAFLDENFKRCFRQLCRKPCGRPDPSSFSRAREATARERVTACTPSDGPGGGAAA", "assay": "Displacement of [3H]diprenorphine from human opioid delta receptor expressed in HEK293 cells after 120 mins by scintillation counting", "type": "cell-based", "in_short": "(§3)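 11-point curves, 0.01 nM–1 μM final. 120 min at 22 °C, then filtration and scintillation counting. Nonspecific binding set by 10 μM naltrexone. Four-parameter IC50; Ki by Cheng–Prusoff.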"}, "Mu-type opioid receptor [6]": {"biological_target": "T2, Mu-type opioid receptor", "assay": "Displacement of [3H]diprenorphine from human opioid mu receptor expressed in CHO cells after 120 mins by scintillation counting", "type": "cell-based", "in_short": "as §3"}, "CHO [7]": {"test_system": "CHO", "assay": "Selectivity ratio of Kb for human opioid mu receptor expressed in CHO cells to Kb for human opioid kappa receptor expressed in CHO cells", "type": "cell-based", "in_short": "(§4)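 Kb ratios from antagonist [35S]GTP-γ-S SPA on CHO (κ, μ) or HEK293 (δ) membranes. Agonists at about 80% maximal: U69,593 300 nM (κ), DAMGO 1 μM (μ), DPDPE 30 nM (δ). 11-point curves, top 1 or 10 μM. Nonspecific binding: NorBNI, naltrexone or naltriben, each 10 μM. Kb = IC50/(1+D/EC50); geometric means with SEM.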"}, "[8]": {"biological_target": "T3, Delta-type opioid receptor", "assay": "Antagonist activity at human opioid delta receptor expressed in HEK293 cells assessed as inhibition of DPDPE-induced [35S]GTP-gamma-S binding after 4 hrs by scintillation counting", "type": "functional, cell-based"}, "[9]": {"biological_target": "T1, Kappa-type opioid receptor", "assay": "Antagonist activity at human opioid kappa receptor expressed in CHO cells assessed as inhibition of U69593-induced [35S]GTP-gamma-S binding after 4 hrs by scintillation counting", "type": "functional, cell-based"}, "CHO [10]": {"test_system": "CHO", "assay": "Selectivity ratio of Ki for human opioid mu receptor expressed in CHO cells to Ki for human opioid kappa receptor expressed in CHO cells", "type": "cell-based"}, "Cerebellum": {"test_system": "Cerebellum", "assay": "Drug uptake in rat cerebellum at 3 ug/kg, iv pretreated 1 hr with 3-Fluoro-4-[4-[[ (2S)-2-(3-fluorophenyl)pyrrolidin-1-yl]methyl]- phenoxy]benzamide measured after 40 mins by LC/MS-MS analysis", "type": "ADME, organism-based", "settings": "in vivo, 0.003 mg/kg", "in_short": "as §2"}, "HEK293 [11]": {"test_system": "HEK293", "assay": "Selectivity ratio of Kb for human opioid delta receptor expressed in HEK293 cells to Kb for human opioid kappa receptor expressed in CHO cells", "type": "cell-based", "in_short": "as §4"}, "[12]": {"biological_target": "T3, Delta-type opioid receptor", "assay": "Agonist activity at human opioid delta receptor expressed in HEK293 cells assessed as stimulation of [35S]-GTPgammaS binding at 10 uM", "type": "functional, cell-based", "in_short": "as §1"}, "[13]": {"biological_target": "T1, Kappa-type opioid receptor", "assay": "Displacement of [3H]diprenorphine from human opioid kappa receptor expressed in CHO cells after 120 mins by scintillation counting", "type": "cell-based", "in_short": "as §3"}, "Striatum [14]": {"test_system": "Striatum", "assay": "Drug uptake in rat striatum at 3 ug/kg, iv measured after 40 mins by LC/MS-MS analysis", "type": "ADME, organism-based", "settings": "in vivo, 0.003 mg/kg", "in_short": "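Groups of four rats received a single iv tracer dose and were killed 20 or 40 min later. Striatum was weighed, homogenized in 4 volumes acetonitrile/0.1% formic acid and centrifuged. The supernatant was diluted and analysed by LC/MS/MS against standards spiked into naive rat brain. %SUV = tissue amount/injected dose × 100.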"}, "HEK293 [15]": {"test_system": "HEK293", "assay": "Selectivity ratio of Ki for human opioid delta receptor expressed in HEK293 cells to Ki for human opioid kappa receptor expressed in CHO cells", "type": "cell-based"}}, "note": "pKi: −log10 of the molar value. Activity calls are given as the source filed them. The calls are words filed in the database; no cut-off is given here.", "data": [{"smiles": "NC(=O)c1ccc(Oc2ccc(CN3CCC[C@H]3c3cccnc3)cc2)c(Cl)c1", "values": [{"measurement": "Activity", "setting": "[1]", "value": "inactive"}, {"measurement": "Ratio", "setting": "Nucleic Acid", "value": 1.2}, {"measurement": "Drug uptake", "setting": "Striatum [2]", "value": "Active"}, {"measurement": "Activity", "setting": "Mu-type opioid receptor [3]", "value": "inactive"}, {"measurement": "Kb", "setting": "Mu-type opioid receptor [4]", "value": 0.0068, "unit": "µM"}, {"measurement": "pKi", "setting": "[5]", "value": 6.82}, {"measurement": "pKi", "setting": "Mu-type opioid receptor [6]", "value": 7.59}, {"measurement": "Ratio", "setting": "CHO [7]", "value": 11}, {"measurement": "Kb", "setting": "[8]", "value": 0.0833, "unit": "µM"}, {"measurement": "Kb", "setting": "[9]", "value": 0.000632, "unit": "µM"}, {"measurement": "Ratio Ki", "setting": "CHO [10]", "value": 36}, {"measurement": "Drug uptake", "setting": "Cerebellum", "value": "Not Active"}, {"measurement": "Ratio", "setting": "HEK293 [11]", "value": 132}, {"measurement": "Activity", "setting": "[12]", "value": "inactive"}, {"measurement": "pKi", "setting": "[13]", "value": 9.14}, {"measurement": "SUV", "setting": "Striatum [14]", "value": 67, "unit": "%"}, {"measurement": "Ratio Ki", "setting": "HEK293 [15]", "value": 212}]}]}
